Test results as given in ChEMBL document CHEMBL1817608, “Synthesis and anti-inflammatory effects of a series of novel 7-hydroxycoumarin derivatives” (Eur J Med Chem, 2011).
One block for each compound: values may come before it.

Legend:
J774 [1] = test: Antiinflammatory activity in mouse J774 cells assessed as inhibition of LPS-induced NO production at 10 uM by Griess reaction; format: functional
Procedure, shortened: (§1)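 Confluent J774 macrophages, grown 72 h in 24-well plates, were stimulated with LPS in fresh medium containing compound. Nitrite was quantified against a sodium nitrite standard. Results were given as % inhibition versus LPS alone, mean ± S.E.M.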

J774 [2] = test: Antiinflammatory activity in mouse J774 cells assessed as inhibition of LPS-induced NO production at 100 uM by Griess reaction; format: functional; procedure, shortened: as §1
J774 [3] = test: Cytotoxicity against mouse J774 cells at 100 uM by XTT assay; format: cell-based; settings: j774, 100 µM
Procedure, shortened: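 Confluent J774 monolayers were exposed to compound under the same conditions as the anti-inflammatory assays. Viability was read as mitochondrial dehydrogenase reduction of XTT to formazan.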

J774 [4] = test: Inhibition of LPS-stimulated IL-6 production in mouse J774 cells at 10 uM by ELISA
J774 [5] = test: Inhibition of LPS-stimulated IL-6 production in mouse J774 cells at 100 uM by ELISA
J774 [6] = test: Inhibition of LPS-stimulated iNOS protein expression in mouse J774 cells at 10 uM by Western blot analysis
J774 [7] = test: Inhibition of LPS-stimulated iNOS protein expression in mouse J774 cells at 100 uM by Western blot analysis
J774 [8] = test: Antiinflammatory activity in mouse J774 cells assessed as inhibition of LPS-induced COX-2 protein expression at 10 uM by Western blot
J774 [9] = test: Antiinflammatory activity in mouse J774 cells assessed as inhibition of LPS-induced COX-2 protein expression at 100 uM by Western blot
[10] = target: Transcription factor p65 (Mus musculus) (UniProt Q04207); test: Inhibition of NF-kB p65 nuclear translocation in LPS-stimulated mouse J774 cells by Western blot analysis; format: cell-based; settings: concentration not given here
Transcription factor p65 (Mus musculus), sequence (Q04207 whole entry): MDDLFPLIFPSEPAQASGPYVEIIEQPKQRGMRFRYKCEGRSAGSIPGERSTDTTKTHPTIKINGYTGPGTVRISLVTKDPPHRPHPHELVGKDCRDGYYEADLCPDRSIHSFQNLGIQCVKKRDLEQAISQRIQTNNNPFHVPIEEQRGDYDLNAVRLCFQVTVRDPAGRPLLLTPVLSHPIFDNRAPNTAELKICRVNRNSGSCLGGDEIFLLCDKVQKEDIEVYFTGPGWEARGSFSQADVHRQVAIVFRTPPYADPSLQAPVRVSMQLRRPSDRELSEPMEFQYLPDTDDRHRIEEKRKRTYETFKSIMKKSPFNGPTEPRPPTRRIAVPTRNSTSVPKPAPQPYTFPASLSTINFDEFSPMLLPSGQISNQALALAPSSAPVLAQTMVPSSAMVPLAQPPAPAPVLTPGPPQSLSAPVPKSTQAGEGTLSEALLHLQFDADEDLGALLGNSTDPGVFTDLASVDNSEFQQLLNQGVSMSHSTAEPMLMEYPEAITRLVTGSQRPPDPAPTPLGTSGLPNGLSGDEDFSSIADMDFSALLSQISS
Procedure, shortened: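 Nuclear extracts were prepared from LPS-treated J774 cells using hypotonic buffer A followed by high-salt buffer C (420 mM NaCl). Extract protein (20 µg) was run on 10% SDS-PAGE, blotted, and probed with anti-NF-κB p65 antibody, then detected by chemiluminescence.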

J774 [11] = test: Inhibition of LPS-stimulated iNOS mRNA expression in mouse J774 cells by RT-PCR analysis; format: functional
Procedure, shortened: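 J774 cells were incubated for 3 h with LPS plus compound. Total RNA was extracted and reverse-transcribed, then run by real-time PCR for 40 cycles (95 °C 15 s / 60 °C 1 min), in duplicate. iNOS mRNA was quantified from a standard curve built with LPS-stimulated J774 RNA and normalised to GAPDH.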

[12] = target: Transcription factor p65 (Mus musculus) (UniProt Q04207); test: Inhibition of NF-kB p65 nuclear translocation in LPS-stimulated mouse J774 cells at 100 uM by Western blot analysis; format: cell-based
Procedure, shortened: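 J774 murine macrophages were grown in DMEM glutamax-I with 10% heat-inactivated FBS and antibiotics for 72 h to confluence, then given compound with LPS in fresh medium. Nuclear extracts were made by hypotonic lysis followed by high-salt extraction of the nuclei. 20 µg protein was run on 10% SDS-PAGE and blotted onto nitrocellulose. Blots were probed with anti-p65 and an HRP secondary antibody, and chemiluminescence was quantified. Results are mean ± SEM.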

Compound: COc1c(O)ccc2c(C)c(F)c(=O)oc12
inhibition at 10 µM (J774 [1]): 15.8%
inhibition at 100 µM (J774 [2]): 50.2%
Activity (J774 [3]): Non-toxic
inhibition at 10 µM (J774 [4]): 10.7%
inhibition at 100 µM (J774 [5]): 14.8%
inhibition at 10 µM (J774 [6]): 2.7%
inhibition at 100 µM (J774 [7]): 86.2%
inhibition at 10 µM (J774 [8]): -15.4%
inhibition at 100 µM (J774 [9]): -36.8%

Compound: CCc1c(C)c2ccc(O)c(C)c2oc1=O
inhibition at 10 µM (J774 [1]): 46.5%
inhibition at 100 µM (J774 [2]): 87%
Activity (J774 [3]): Non-toxic
inhibition at 10 µM (J774 [4]): 26.1%
inhibition at 100 µM (J774 [5]): 94.9%
inhibition at 10 µM (J774 [6]): 18.9%
inhibition at 100 µM (J774 [7]): 65.2%
inhibition at 10 µM (J774 [8]): -36.8%
inhibition at 100 µM (J774 [9]): 21%

Compound: Cc1cc(O)cc2oc(=O)cc(C)c12
inhibition at 10 µM (J774 [1]): -8.6%
inhibition at 100 µM (J774 [2]): 71%
Activity (J774 [3]): Non-toxic
inhibition at 10 µM (J774 [4]): 14.5%
inhibition at 100 µM (J774 [5]): 66.4%
inhibition at 10 µM (J774 [6]): -19.7%
inhibition at 100 µM (J774 [7]): 74.3%
inhibition at 10 µM (J774 [8]): -14.8%
inhibition at 100 µM (J774 [9]): -17.5%

Compound: Cc1cc(=O)oc2cc(O)ccc12 [HYMECROMONE]
inhibition at 10 µM (J774 [1]): -14.2%
inhibition at 100 µM (J774 [2]): 42.9%
Activity (J774 [3]): Non-toxic
inhibition at 10 µM (J774 [4]): 4.6%
inhibition at 100 µM (J774 [5]): 44.1%
inhibition at 10 µM (J774 [6]): 22.1%
inhibition at 100 µM (J774 [7]): 61.8%
inhibition at 10 µM (J774 [8]): 3.2%
inhibition at 100 µM (J774 [9]): 22.7%

Compound: CCCc1cc(=O)oc2c(OC)c(O)ccc12
inhibition at 10 µM (J774 [1]): 57%
inhibition at 100 µM (J774 [2]): 83.7%
Activity (J774 [3]): Non-toxic
inhibition at 10 µM (J774 [4]): 11%
inhibition at 100 µM (J774 [5]): 73.4%
inhibition at 10 µM (J774 [6]): 13.4%
inhibition at 100 µM (J774 [7]): 74.6%
inhibition at 10 µM (J774 [8]): -38.9%
inhibition at 100 µM (J774 [9]): 8.6%

Compound: CCCc1cc(=O)oc2cc(O)ccc12
inhibition at 10 µM (J774 [1]): 25.3%
inhibition at 100 µM (J774 [2]): 67.6%
Activity (J774 [3]): Non-toxic
inhibition at 10 µM (J774 [4]): 25.4%
inhibition at 100 µM (J774 [5]): 88.9%
inhibition at 10 µM (J774 [6]): 25.3%
inhibition at 100 µM (J774 [7]): 89.7%
inhibition at 10 µM (J774 [8]): -11.1%
inhibition at 100 µM (J774 [9]): 25%

Compound: CCCc1cc(=O)oc2cc(O)cc(C)c12
inhibition at 10 µM (J774 [1]): 38.5%
inhibition at 100 µM (J774 [2]): 62.5%
Activity (J774 [3]): Non-toxic
inhibition at 10 µM (J774 [4]): 12.2%
inhibition at 100 µM (J774 [5]): 54.3%
inhibition at 10 µM (J774 [6]): 7.8%
inhibition at 100 µM (J774 [7]): 87.8%
inhibition at 10 µM (J774 [8]): -6.8%
inhibition at 100 µM (J774 [9]): -45.6%

Compound: Cc1cc(=O)oc2c(C)c(O)ccc12
inhibition at 10 µM (J774 [1]): 17.3%
inhibition at 100 µM (J774 [2]): 65.7%
Activity (J774 [3]): Non-toxic
inhibition at 10 µM (J774 [4]): 17.5%
inhibition at 100 µM (J774 [5]): 82.8%
inhibition at 10 µM (J774 [6]): 20.1%
inhibition at 100 µM (J774 [7]): 61.4%
inhibition at 10 µM (J774 [8]): 2.3%
inhibition at 100 µM (J774 [9]): 7.8%

inhibition [10]: 65%
Compound: Cc1c(C)c2c(C)cc(O)cc2oc1=O
inhibition at 10 µM (J774 [1]): 51.8%
inhibition at 100 µM (J774 [2]): 92.4%
Activity (J774 [3]): Non-toxic
inhibition (INH) (J774 [11]): 50%
inhibition at 100 µM (J774 [5]): 92.2%
inhibition at 10 µM (J774 [6]): 49.6%
inhibition at 100 µM (J774 [7]): 94.7%
inhibition at 10 µM (J774 [8]): -31.7%
inhibition at 100 µM (J774 [9]): 11.1%

Compound: Cc1cc(O)cc2oc(=O)ccc12
inhibition at 10 µM (J774 [1]): 9.2%
inhibition at 100 µM (J774 [2]): 80%
Activity (J774 [3]): Non-toxic
inhibition at 100 µM (J774 [5]): 4.2%
inhibition at 10 µM (J774 [6]): 2.7%
inhibition at 100 µM (J774 [7]): 86.2%
inhibition at 10 µM (J774 [8]): -44.1%
inhibition at 100 µM (J774 [9]): -60.4%

Compound: O=c1cc(-c2ccccc2F)c2ccc(O)cc2o1
inhibition at 10 µM (J774 [1]): 50.4%
inhibition at 100 µM (J774 [2]): 87.5%
Activity (J774 [3]): Non-toxic
inhibition at 10 µM (J774 [4]): 0.3%
inhibition at 100 µM (J774 [5]): 92.7%
inhibition at 10 µM (J774 [6]): 48.8%
inhibition at 100 µM (J774 [7]): 95.4%
inhibition at 10 µM (J774 [8]): -34.7%
inhibition at 100 µM (J774 [9]): -16.6%

Compound: COc1c(O)ccc2c(-c3ccccc3)cc(=O)oc12
inhibition at 10 µM (J774 [1]): 71.5%
inhibition at 100 µM (J774 [2]): 81.8%
Activity (J774 [3]): Non-toxic
inhibition at 100 µM (J774 [5]): 46.9%
inhibition at 10 µM (J774 [6]): 55.9%
inhibition at 100 µM (J774 [7]): 84.6%
inhibition at 10 µM (J774 [8]): -59.1%
inhibition at 100 µM (J774 [9]): -34.7%

Compound: Cc1c(F)c(=O)oc2cc(O)ccc12
inhibition at 10 µM (J774 [1]): 7.4%
inhibition at 100 µM (J774 [2]): 62.8%
Activity (J774 [3]): Non-toxic
inhibition at 10 µM (J774 [4]): 21.2%
inhibition at 100 µM (J774 [5]): 38.1%
inhibition at 10 µM (J774 [6]): 46.5%
inhibition at 100 µM (J774 [7]): 53%
inhibition at 10 µM (J774 [8]): -2.2%
inhibition at 100 µM (J774 [9]): -25.1%

Compound: O=c1cc(-c2ccccc2)c2ccc(O)cc2o1
inhibition at 10 µM (J774 [1]): 54.8%
inhibition at 100 µM (J774 [2]): 85%
Activity (J774 [3]): Non-toxic
inhibition at 100 µM (J774 [5]): 95.7%
inhibition at 10 µM (J774 [6]): 46.5%
inhibition at 100 µM (J774 [7]): 93%
inhibition at 10 µM (J774 [8]): -47.1%
inhibition at 100 µM (J774 [9]): -0.4%

inhibition [10]: 65%
Compound: CCc1c(C)c2ccc(O)cc2oc1=O
inhibition at 10 µM (J774 [1]): 43.3%
inhibition at 100 µM (J774 [2]): 92.3%
Activity (J774 [3]): Non-toxic
inhibition (INH) (J774 [11]): 50%
inhibition at 10 µM (J774 [4]): 27.9%
inhibition at 10 µM (J774 [6]): 7.5%
inhibition at 100 µM (J774 [7]): 91%
inhibition at 10 µM (J774 [8]): -29.9%
inhibition at 100 µM (J774 [9]): -73.2%

Compound: O=c1ccc2ccc(O)cc2o1 [UMBELLIFERONE]
inhibition at 10 µM (J774 [1]): 5.5%
inhibition at 100 µM (J774 [2]): 64.4%
Activity (J774 [3]): Non-toxic
inhibition at 10 µM (J774 [4]): 3.2%
inhibition at 100 µM (J774 [5]): 34.1%
inhibition at 10 µM (J774 [6]): 10%
inhibition at 100 µM (J774 [7]): 47.2%
inhibition at 10 µM (J774 [8]): -17.2%
inhibition at 100 µM (J774 [9]): -20.4%

inhibition [10]: 65%
Compound: Cc1c(C)c2ccc(O)cc2oc1=O
inhibition at 10 µM (J774 [1]): 37.6%
inhibition at 100 µM (J774 [2]): 88.9%
Activity (J774 [3]): Non-toxic
inhibition (INH) (J774 [11]): 50%
inhibition at 10 µM (J774 [4]): 16.7%
inhibition at 100 µM (J774 [5]): 85.7%
inhibition at 10 µM (J774 [6]): 28.6%
inhibition at 100 µM (J774 [7]): 85.5%
inhibition at 10 µM (J774 [8]): -57.7%
inhibition at 100 µM (J774 [9]): 3.7%

Compound: S=C(S)N1CCCC1 [PYRROLIDINE DITHIOCARBAMATE]
inhibition [12]: 95%
inhibition at 100 µM (J774 [7]): 97%
